Key:
HL-60 = experiment: Antiproliferative activity against human HL60 cells assessed as growth inhibition incubated up to 4 days by MTS assay; assay type: functional, cell-based; conditions: HL-60, 96 h
Outline: (§1)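 Five human tumour cell lines were assayed by MTS. IC50 is the compound concentration that cuts optical density of treated cells by 50% relative to untreated cells. Mean of three independent determinations.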

SMMC-7721 [1] = experiment: Antiproliferative activity against human SMMC7721 cells assessed as growth inhibition incubated up to 4 days by MTS assay; assay type: functional, cell-based; conditions: SMMC-7721, 96 h; outline: as §1
A549 = experiment: Antiproliferative activity against human A549 cells assessed as growth inhibition incubated up to 4 days by MTS assay; assay type: functional, cell-based; conditions: A549, 96 h; outline: as §1
MCF7 = experiment: Antiproliferative activity against human MCF7 cells assessed as growth inhibition incubated up to 4 days by MTS assay; assay type: functional, cell-based; conditions: MCF7, 96 h; outline: as §1
SW480 = experiment: Antiproliferative activity against human SW480 cells assessed as growth inhibition incubated up to 4 days by MTS assay; assay type: functional, cell-based; conditions: SW480, 96 h; outline: as §1
SMMC-7721 [2] = experiment: Induction of apoptosis in human SMMC7721 cells assessed as viable cells at 2 uM after 48 hrs by Annexin-V/PI-staining based flow cytometry (reference value: 96.9%); assay type: functional; conditions: SMMC-7721, 48 h, read-out: Activity
SMMC-7721 [3] = experiment: Induction of apoptosis in human SMMC7721 cells assessed as early apoptotic cells at 2 uM after 48 hrs by Annexin-V/PI-staining based flow cytometry (reference value: 1.25%); assay type: functional
SMMC-7721 [4] = experiment: Induction of apoptosis in human SMMC7721 cells assessed as late apoptotic cells at 2 uM after 48 hrs by Annexin-V/PI-staining based flow cytometry (reference value: 0.649%); assay type: functional
SMMC-7721 [5] = experiment: Induction of apoptosis in human SMMC7721 cells assessed as necrotic cells at 2 uM after 48 hrs by Annexin-V/PI-staining based flow cytometry (reference value: 1.24%); assay type: functional
SMMC-7721 [6] = experiment: Induction of apoptosis in human SMMC7721 cells assessed as viable cells at 4 uM after 48 hrs by Annexin-V/PI-staining based flow cytometry (reference value: 96.9%); assay type: functional; conditions: SMMC-7721, 48 h, read-out: Activity
SMMC-7721 [7] = experiment: Induction of apoptosis in human SMMC7721 cells assessed as early apoptotic cells at 4 uM after 48 hrs by Annexin-V/PI-staining based flow cytometry (reference value: 1.25%); assay type: functional
SMMC-7721 [8] = experiment: Induction of apoptosis in human SMMC7721 cells assessed as late apoptotic cells at 4 uM after 48 hrs by Annexin-V/PI-staining based flow cytometry (reference value: 0.649%); assay type: functional
SMMC-7721 [9] = experiment: Induction of apoptosis in human SMMC7721 cells assessed as necrotic cells at 4 uM after 48 hrs by Annexin-V/PI-staining based flow cytometry (reference value: 1.24%); assay type: functional
SMMC-7721 [10] = experiment: Induction of apoptosis in human SMMC7721 cells assessed as viable cells at 8 uM after 48 hrs by Annexin-V/PI-staining based flow cytometry (reference value: 96.9%); assay type: functional; conditions: SMMC-7721, 48 h, read-out: Activity
SMMC-7721 [11] = experiment: Induction of apoptosis in human SMMC7721 cells assessed as early apoptotic cells at 8 uM after 48 hrs by Annexin-V/PI-staining based flow cytometry (reference value: 1.25%); assay type: functional
SMMC-7721 [12] = experiment: Induction of apoptosis in human SMMC7721 cells assessed as late apoptotic cells at 8 uM after 48 hrs by Annexin-V/PI-staining based flow cytometry (reference value: 0.649%); assay type: functional
SMMC-7721 [13] = experiment: Induction of apoptosis in human SMMC7721 cells assessed as necrotic cells at 8 uM after 48 hrs by Annexin-V/PI-staining based flow cytometry (reference value: 1.24%); assay type: functional
SMMC-7721 [14] = experiment: Induction of cell cycle arrest in human SMMC7721 cells assessed as accumulation at G0/G1 phase at 2 uM after 24 hrs by propidium iodide staining based flow cytometric analysis (reference value: 63.71 +/- 0.31%); assay type: functional
SMMC-7721 [15] = experiment: Induction of cell cycle arrest in human SMMC7721 cells assessed as accumulation at G0/G1 phase at 4 uM after 24 hrs by propidium iodide staining based flow cytometric analysis (reference value: 63.71 +/- 0.31%); assay type: functional
SMMC-7721 [16] = experiment: Induction of cell cycle arrest in human SMMC7721 cells assessed as accumulation at G0/G1 phase at 8 uM after 24 hrs by propidium iodide staining based flow cytometric analysis (reference value: 63.71 +/- 0.31%); assay type: functional
SMMC-7721 [17] = experiment: Induction of cell cycle arrest in human SMMC7721 cells assessed as accumulation at S phase at 2 uM after 24 hrs by propidium iodide staining based flow cytometric analysis (reference value: 23.26 +/- 0.57%); assay type: functional
SMMC-7721 [18] = experiment: Induction of cell cycle arrest in human SMMC7721 cells assessed as accumulation at S phase at 4 uM after 24 hrs by propidium iodide staining based flow cytometric analysis (reference value: 23.26 +/- 0.57%); assay type: functional
SMMC-7721 [19] = experiment: Induction of cell cycle arrest in human SMMC7721 cells assessed as accumulation at S phase at 8 uM after 24 hrs by propidium iodide staining based flow cytometric analysis (reference value: 23.26 +/- 0.57%); assay type: functional
SMMC-7721 [20] = experiment: Induction of cell cycle arrest in human SMMC7721 cells assessed as accumulation at G2/M phase at 2 uM after 24 hrs by propidium iodide staining based flow cytometric analysis (reference value: 6.70 +/- 0.63%); assay type: functional
SMMC-7721 [21] = experiment: Induction of cell cycle arrest in human SMMC7721 cells assessed as accumulation at G2/M phase at 4 uM after 24 hrs by propidium iodide staining based flow cytometric analysis (reference value: 6.70 +/- 0.63%); assay type: functional
SMMC-7721 [22] = experiment: Induction of cell cycle arrest in human SMMC7721 cells assessed as accumulation at G2/M phase at 8 uM after 24 hrs by propidium iodide staining based flow cytometric analysis (reference value: 6.70 +/- 0.63%); assay type: functional
SMMC-7721 [23] = experiment: Induction of cell cycle arrest in human SMMC7721 cells assessed as accumulation at sub-G1 phase at 2 uM after 24 hrs by propidium iodide staining based flow cytometric analysis (reference value: 3.173 +/- 0.26%); assay type: functional
SMMC-7721 [24] = experiment: Induction of cell cycle arrest in human SMMC7721 cells assessed as accumulation at sub-G1 phase at 4 uM after 24 hrs by propidium iodide staining based flow cytometric analysis (reference value: 3.173 +/- 0.26%); assay type: functional
SMMC-7721 [25] = experiment: Induction of cell cycle arrest in human SMMC7721 cells assessed as accumulation at sub-G1 phase at 8 uM after 24 hrs by propidium iodide staining based flow cytometric analysis (reference value: 3.173 +/- 0.26%); assay type: functional

Cc1cc2c(cc1C)[n+](CC(=O)c1ccc3ccccc3c1)cn2C(c1ccccc1)c1cc2ccccc2oc1=O.[Br-] (centres undefined)
IC50 (HL-60): 2070 nM | IC50 (SMMC-7721 [1]): 3770 nM | IC50 (A549): 4510 nM | IC50 (MCF7): 2040 nM | IC50 (SW480): 2320 nM | viability at 2 µM (SMMC-7721 [2]): 96.4% | Activity (SMMC-7721 [3]): 1.3% | Activity (SMMC-7721 [4]): 0.698% | Activity (SMMC-7721 [5]): 1.58% | viability at 4 µM (SMMC-7721 [6]): 93.2% | Activity (SMMC-7721 [7]): 4.82% | Activity (SMMC-7721 [8]): 1.39% | Activity (SMMC-7721 [9]): 0.541% | viability at 8 µM (SMMC-7721 [10]): 60.9% | Activity (SMMC-7721 [11]): 25.6% | Activity (SMMC-7721 [12]): 11.2% | Activity (SMMC-7721 [13]): 2.27% | Activity (SMMC-7721 [14]): 65.02% | Activity (SMMC-7721 [15]): 67.69% | Activity (SMMC-7721 [16]): 70.88% | Activity (SMMC-7721 [17]): 21.82% | Activity (SMMC-7721 [18]): 22.47% | Activity (SMMC-7721 [19]): 16.42% | Activity (SMMC-7721 [20]): 6.92% | Activity (SMMC-7721 [21]): 7.59% | Activity (SMMC-7721 [22]): 9.68% | Activity (SMMC-7721 [23]): 3.25% | Activity (SMMC-7721 [24]): 5.16% | Activity (SMMC-7721 [25]): 2.54%

— ChEMBL document CHEMBL4610035, “Synthesis and biological evaluation of novel 3-benzylcoumarin-imidazolium salts” (Bioorg Med Chem Lett, 2020)
